The values that follow come from ChEMBL document CHEMBL3132745, “Synthesis and Antimicrobial Activities of His(2-aryl)-Arg and Trp-His(2-aryl) Classes of Dipeptidomimetics” (Medchemcomm, 2014).

Converted amounts (≈) assume the structure as drawn. The source made the active and inactive calls. No rule for the calls is given here. Residues, ends and D or L forms follow the SMILES beside them. Bounds are passed on as bounds.

The subject of one series is SK-MEL. The experiment in a line: Cytotoxicity against human SK-MEL cells assessed as cell viability after 48 hrs by neutral red uptake assay. The series is classed as cell-based. The method in brief: (§1)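 Neutral red uptake assay on human cancer lines (SK-MEL, KB, BT-549, SK-OV-3) and noncancerous mammalian cells (VERO, LLC-PK1). Highest tested concentration was 10 µg/mL.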

The next series deals with Escherichia coli. The series can be described thus: Antibacterial activity against Escherichia coli ATCC 35218 assessed as growth inhibition after 16-20 hrs by CLSI method. The series is classed as functional, organism-based.
Another series deals with Cryptococcus neoformans. The experiment in a line: Antifungal activity against Cryptococcus neoformans ATCC 90113 assessed as growth inhibition after 70-74 hrs by CLSI method. The format is functional, organism-based.
Another series has as its system Vero. The experiment in a line: Cytotoxicity against african green monkey Vero cells assessed as cell viability after 48 hrs by neutral red uptake assay. Conditions: chlorocebus sabaeus. The series is classed as cell-based. Put shortly: as §1
Another series has as its system Candida albicans. The experiment in a line: Antifungal activity against Candida albicans assessed as growth inhibition. The format is functional, organism-based.
For another series, the system named is KB. The experiment in a line: Cytotoxicity against human KB cells assessed as cell viability after 48 hrs by neutral red uptake assay. The series is classed as cell-based. Put shortly:
as §1

Another series deals with Pichia kudriavzevii. The series can be described thus: Antifungal activity against Candida krusei assessed as growth inhibition. The series is classed as functional, organism-based.
A further series concerns LLC-PK1. The series can be described thus: Cytotoxicity against pig LLC-PK1 cells assessed as cell viability after 48 hrs by neutral red uptake assay. The series is classed as cell-based, Sus scrofa. Particulars: llc-pk1, 48 h. Put shortly: as §1
The subject of another series is Nakaseomyces glabratus. The series can be described thus: Antifungal activity against Candida glabrata assessed as growth inhibition. The format is functional, organism-based.
The subject of a further series is BT-549. The series can be described thus: Cytotoxicity against human BT549 cells assessed as cell viability after 48 hrs by neutral red uptake assay. The format is cell-based. Particulars: bt-549, 48 h. The method in brief: as §1
In another series the test system is SK-OV-3. The experiment in a line: Cytotoxicity against human SKOV3 cells assessed as cell viability after 48 hrs by neutral red uptake assay. The format is cell-based. Conditions: sk-ov-3, 48 h. Put shortly: as §1
Another series relates to Aspergillus fumigatus. The experiment in a line: Antifungal activity against Aspergillus fumigatus assessed as growth inhibition. The format is functional, organism-based.
Where [1] appears, read: Cryptococcus neoformans, ATCC 90113, read-out: IC50.
[2] abbreviates: Cryptococcus neoformans, ATCC 90113.

On to `COC(=O)[C@H](Cc1c[nH]cn1)NC(=O)[C@@H](N)Cc1c[nH]c2ccccc12` (H-Trp-His-OMe), for which the Activity in the series with SK-MEL, with Vero, with KB, in the series with LLC-PK1, in the series with BT-549 and in the series on SK-OV-3 was over 10 µg/mL throughout. For the same compound, the “growth inhibition (GI)” value in the series on Escherichia coli, in the series on Candida albicans, with Pichia kudriavzevii, in the series with Nakaseomyces glabratus and in the series with Aspergillus fumigatus was “inactive” in each case. The IC50 entry in the series with Cryptococcus neoformans is “Not Active”. The MFC entry with Cryptococcus neoformans was “inactive”. Besides, the MIC result in the series on Cryptococcus neoformans is “inactive”.

On to `COC(=O)[C@H](CCCNC(=N)N)NC(=O)[C@@H](N)Cc1c[nH]c(-c2ccc(C)cc2)n1`, for which the Activity in the series with SK-MEL, with Vero, with KB, in the series on LLC-PK1, with BT-549 and in the series with SK-OV-3 was over 10 µg/mL in each case. The “growth inhibition (GI)” value with Escherichia coli, in the series with Candida albicans, in the series with Pichia kudriavzevii, in the series on Nakaseomyces glabratus and in the series with Aspergillus fumigatus was “inactive” each time. Besides, in the series on Cryptococcus neoformans, the IC50 entry is listed as “Not Active”. Moreover, in the series on Cryptococcus neoformans, the MFC result is “inactive”. For the same compound, the MIC result in the series on Cryptococcus neoformans was “inactive”.

For `COC(=O)[C@H](Cc1c[nH]c(-c2ccc(C)cc2)n1)NC(=O)[C@@H](N)Cc1c[nH]c2ccccc12`, the Activity with SK-MEL, in the series on Vero, in the series with KB, with LLC-PK1, in the series on BT-549 and with SK-OV-3 was over 10 µg/mL in each case. Besides, the “growth inhibition (GI)” value in the series with Escherichia coli, in the series on Candida albicans, with Pichia kudriavzevii, in the series with Nakaseomyces glabratus and in the series with Aspergillus fumigatus was “inactive” each time. In addition, in the series with Cryptococcus neoformans, the MFC result is “inactive”. In addition, in the series with Cryptococcus neoformans, the MIC entry was “inactive”. Besides, the IC50 with Cryptococcus neoformans (setting [1]) was 11.9 µg/mL (≈ 26.7 µM).

For the compound `COC(=O)[C@H](Cc1c[nH]c(-c2ccc(OC)cc2)n1)NC(=O)[C@H](Cc1c[nH]c2ccccc12)NC(=O)OC(C)(C)C`, the Activity with SK-MEL, with Vero, in the series with KB, with LLC-PK1, in the series with BT-549 and in the series on SK-OV-3 was over 10 µg/mL each time. For the same compound, the “growth inhibition (GI)” value in the series with Escherichia coli, in the series with Candida albicans, with Pichia kudriavzevii, in the series on Nakaseomyces glabratus and in the series on Aspergillus fumigatus was “inactive” in each case. Besides, the IC50 result in the series on Cryptococcus neoformans is reported as “Not Active”. Moreover, in the series on Cryptococcus neoformans, the MFC entry was “inactive”. Besides, in the series on Cryptococcus neoformans, the MIC result was “inactive”.

Take `C[C@@H]1[C@H](O)[C@@H](C)/C=C/C=C/C=C/C=C/C=C/C=C/C=C/[C@H](O[C@@H]2O[C@H](C)[C@@H](O)[C@H](N)[C@@H]2O)C[C@@H]2O[C@](O)(C[C@@H](O)C[C@@H](O)[C@H](O)CC[C@@H](O)C[C@@H](O)CC(=O)O[C@H]1C)C[C@H](O)[C@H]2C(=O)O` [AMPHOTERICIN B]: in the series with Cryptococcus neoformans (setting [2]), the MFC is 1.25 µg/mL (≈ 1.35 µM) and the MIC was found to be 1.25 µg/mL (≈ 1.35 µM). The half-inhibitory concentration (IC50) with Cryptococcus neoformans (setting [1]) came out at 0.69 µg/mL (≈ 0.747 µM).

By IC50 is commonly meant the concentration that gives 50% inhibition. As a reminder, the MFC is the lowest tested concentration that kills the fungus rather than only halting it. Usually MIC stands for the lowest concentration found to suppress growth.
